Results on 2 compounds are retold here after ChEMBL document CHEMBL1127851, “Synthesis and biological properties of 5-o-carboranyl-1-(2-deoxy-2-fluoro-beta-D-arabinofuranosyl)uracil” (J Med Chem, 1994).

The IC50 is the concentration that inhibits the measured activity by half. High values mean lower potency, low ones higher potency. The term EC50 denotes the concentration that produces a half-maximal response. A low value points to an effect from little substance.

The subject of experiment [1] is Mus musculus. Kind of experiment: Percentage of weight gained or lost in 1 week in normal swiss mice at a dose of 30 mg/kg/day. The class given is functional. The method in brief:
(§1)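 Female Swiss mice, 6 weeks old, 5 per group. Given 30 mg/kg/day ip in sterile DMSO (0.1 mL) once daily for 6 days. DMSO and water controls. Weighed twice weekly for 28 days. Survival recorded at week 4.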

Experiment [2] relates to Mus musculus. Kind of experiment: Percentage of weight gained or lost in 4th week in normal swiss mice at a dose of 30 mg/kg/day. The class given is functional. The method in brief: as §1
For experiment [3], the species on record is Mus musculus. Kind of experiment: Number of animals survived when the compound was tested at a dose of 30 mgkg/day in 5 Swiss mice. The class given is functional. The method in brief:
as §1

Experiment [4] has as its system Mus musculus. Put plainly: Percentage of weight gained or lost in 2nd week in normal swiss mice at a dose of 30 mg/kg/day. The experiment is classed as functional. The method in brief:
as §1

Experiment [5] deals with Mus musculus. Kind of experiment: Percentage of weight gained or lost in 3rd week in normal swiss mice at a dose of 30 mg/kg/day. The experiment is classed as functional. The method in brief:
as §1

The test system of the next experiment is CFU-GM. Put plainly: Compound was tested for inhibitory activity against human myeloid cells (CFU-GM). The experiment is classed as functional, cell-based. The method in brief:
(§2)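 Human bone marrow aspirated from healthy donors and heparinized. Mononuclear cells isolated on Ficoll-Hypaque, washed twice in HBSS; viability >98% by trypan blue. Bilayer soft agar or methyl cellulose culture at 0.1–100 μM. After 14 days at 37 °C in 5% CO2, colonies of ≥50 cells counted; % of control. Three donors, each in triplicate.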

Experiment [6] in a line: Compound was tested for inhibitory activity against erythroid (BFU-E) progenitor cells. The experiment is classed as functional, Homo sapiens. The method in brief: as §2
Experiment [7] relates to PBMC. Put plainly: Cytotoxic concentration against PBM cells was determined on day 6. The experiment is classed as functional, cell-based. The conditions noted are these: Homo sapiens, 144 h. The method in brief: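 Cytotoxicity in human PBM, CEM and Vero cells, compounds diluted from 40 mM DMSO stocks. IC50 from the concentration-response curve by Chou–Talalay median-effect method. Replicate assays, variability under 15%.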

For experiment [8], the system named is PBMC. Kind of experiment: Antiviral activity against HIV-1 strain LAI in PBM cells on day 6. The experiment is classed as functional, cell-based. Particulars: Homo sapiens, 144 h. The method in brief: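 HIV-1 (strain […] per footnote) in human PBM cells, acutely infected. Compounds from 40 mM DMSO stocks, diluted to test concentrations. EC50 from concentration-response curve by Chou–Talalay median-effect method. Replicate assays, variability under 15%.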

Another experiment deals with Vero. Put plainly: Antiviral activity against HSV-1 strain F in Vero cells on day 2. The experiment is classed as functional, cell-based. Particulars: Chlorocebus sabaeus, 48 h. The method in brief:
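Plaque reduction assay in Vero cells infected with HSV-1 strain F. […], diluted from 40 mM DMSO stocks. EC50 by Chou–Talalay median-effect analysis of the concentration-response curve. Replicate assays.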

Molecules are shown by their SMILES.

`C[S+](C)[O-]` [DIMETHYL SULFOXIDE]: the “Weight gain or loss” value is -0.9% in the experiment with Mus musculus [1], 10% in the experiment with Mus musculus [2], 3% in the experiment on Mus musculus [4] and 6.3% in the experiment on Mus musculus [5]. In addition, the “No. of animals survived” value in the experiment filed under Mus musculus [3] worked out at 5.
Take `Cc1cn([C@H]2C[C@H](N=[N+]=[N-])[C@@H](CO)O2)c(=O)[nH]c1=O` [ZIDOVUDINE]: the IC50 in the experiment with CFU-GM was 1500 nM; in experiment [6], 600 nM; in the experiment on PBMC [7] it was above 100000 nM. The 50% effective concentration (EC50) in the experiment on PBMC [8] was 4 nM; in the experiment on Vero it was above 50000 nM.
